Measurements taken from paper PMC3204583 (Journal of medicinal chemistry, 2010).

Tests used:
[1] = tested on: chymotrypsin-like (CT-like) activity of proteasomes isolated from LCLs; assay: Proteasome chymotrypsin-like activity, fluorogenic substrate Suc-LLVY-AMC; assay type: biochemical; conditions: 10 µM compound
Procedure, shortened: (§1)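 Proteasomes came from lymphoblastoid cells lysed by glass-bead vortexing in Tris pH 7.5, MgCl2, DTT, ATP and sucrose buffer. They were semipurified by centrifugation and 100,000g ultracentrifugation. Preparations were pretreated with test compound for 30 min at 37°C, then assayed 45 min at 37°C with Suc-LLVY-AMC (CT-like), Boc-LRR-AMC (T-like) or Ac-YVAD-AMC (PGPH/caspase-like). Reactions were SDS-quenched and read at ex 380/em 440 nm. Results are % inhibition versus untreated; IC50 is the mean of three determinations.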

[2] = tested on: trypsin-like (T-like) activity of proteasomes isolated from LCLs; assay: Proteasome trypsin-like activity, fluorogenic substrate Boc-LRR-AMC; assay type: biochemical; conditions: 10 µM compound
Procedure, shortened: as §1

[3] = tested on: peptidylglutamyl peptide hydrolyzing-like (PGPH-like) activity of proteasomes isolated from LCLs; assay: Proteasome PGPH-like activity, fluorogenic substrate Ac-YVAD-AMC; assay type: biochemical; conditions: for inhibition of PGPH-like activity of 20S proteasome: 10 µM compound; for IC50: read-out: Isolated enzyme IC50(µM) PGPH-like, proteasomes isolated from LCLs, average of three independent determinations
Procedure, shortened: as §1

[4] = tested on: poly-ubiquitinated proteins in HeLa cervical cancer cells; assay: Immunoblot analysis of poly-ubiquitinated proteins in HeLa cells; assay type: cell-based, human; conditions: eight hours treatment
Procedure, shortened: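 HeLa cells were grown in DMEM with 10% FBS, penicillin and streptomycin at 5% CO2, then treated for 8 h with or without test compound at several concentrations. Bortezomib served as the positive control. Poly-ubiquitinated proteins were detected by immunoblot, with β-actin as the loading control.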

Cathepsin D = Cathepsin D (Homo sapiens, UniProt P07339); assay: Residual Cathepsin D activity in HeLa cells; assay type: cell-based; conditions: concentrations up to 50 µM
Cathepsin D, sequence (P07339 65-412): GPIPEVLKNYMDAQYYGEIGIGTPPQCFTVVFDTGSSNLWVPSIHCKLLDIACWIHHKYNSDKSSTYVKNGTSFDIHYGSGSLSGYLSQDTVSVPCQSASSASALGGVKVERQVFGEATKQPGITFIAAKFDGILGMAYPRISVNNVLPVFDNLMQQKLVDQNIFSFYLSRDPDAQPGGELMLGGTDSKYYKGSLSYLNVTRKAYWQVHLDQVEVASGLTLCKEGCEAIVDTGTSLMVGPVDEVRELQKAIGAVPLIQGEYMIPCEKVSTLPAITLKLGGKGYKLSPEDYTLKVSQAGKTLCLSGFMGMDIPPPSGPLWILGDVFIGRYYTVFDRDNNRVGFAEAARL

Calpain = assay: Residual Calpain activity in HeLa cells; assay type: cell-based, human; conditions: concentrations up to 50 µM
[5] = tested on: SiHa cervical cancer cells (HPV16+); assay: XTT cell viability assay, SiHa; assay type: cell-based, human; conditions: 48 hours
[6] = tested on: ME180 cervical cancer cells (HPV58+); assay: XTT cell viability assay, ME180; assay type: cell-based, human; conditions: 48 hours
[7] = tested on: primary human Keratinocytes; assay: XTT cell viability assay, primary Keratinocytes; assay type: cell-based; conditions: 48 hours
[8] = tested on: Ub-FL reporter in HeLa cervical cancer cells; assay: Ubiquitin-Firefly luciferase; assay type: cell-based, human; conditions: combination of Bortezomib (5nM) and compound 2 (1µM)
Procedure, shortened: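 HeLa cells were transfected with either the Ub-FL reporter (four ubiquitin G76V copies fused N-terminal to firefly luciferase) or the CMV-FL control. They were replated 24 h later at 1×10^4 cells/well and left 18 h to attach. Cells then received bortezomib 5 nM, test compound 1 µM, or both for 6 h. Lysate luciferase was read as RLU, given as % of control, from three independent experiments with SE.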

[9] = tested on: HeLa cervical cancer cells; assay: Combination with Bortezomib, XTT viability, isobologram / combination index; assay type: cell-based, human
[10] = tested on: HeLa cervical cancer cells; assay: Cellular morphology by phase contrast microscopy; assay type: cell-based, human; conditions: combination of Bortezomib (5nM)+compound 2 (1 µM), 48 hours
HeLa cells = assay: Washout experiment, residual cell viability; assay type: cell-based, human; conditions: HeLa cells briefly treated
Procedure, shortened: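 HeLa cells grown in DMEM with 10% FBS, penicillin/streptomycin, 5% CO2. Cells were briefly exposed to the test compound or bortezomib (reversible-inhibitor reference), then washed out; non-washout cultures served as comparison. Viability was read by XTT: seeded at 1,000 cells/well, 4 h with XTT labeling mixture, absorbance at 450 nm. Run in triplicate, mean ± SE.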

| SMILES | inhibition of chymotrypsin-like (CT-like) activity of 20S proteasome [1] | inhibition of trypsin-like (T-like) activity of 20S proteasome [2] | inhibition of PGPH-like activity of 20S proteasome [3] | IC50 [3] | levels of poly-ubiquitinated proteins [4] | cell viability after washout compared to non-washout cultures (HeLa cells) | also measured |
| --- | --- | --- | --- | --- | --- | --- | --- |
| CC(C)C[C@H](NC(=O)N1C/C(=C\c2ccc(Cl)c(Cl)c2)C(=O)/C(=C/c2ccc(Cl)c(Cl)c2)C1)C(=O)O [Compound 4] | partial inhibition | partial inhibition | partial inhibition | > 10 µM | – | – | – |
| O=C(O)CC[C@H](NC(=O)N1C/C(=C\c2ccc(Cl)c(Cl)c2)C(=O)/C(=C/c2ccc(Cl)c(Cl)c2)C1)C(=O)O [Compound 5] | – | – | – | – | no changes | – | – |
| O=C1/C(=C/c2ccc(Cl)c(Cl)c2)CN(C(=O)N[C@@H](Cc2ccccc2)C(=O)O)C/C1=C\c1ccc(Cl)c(Cl)c1 [Compound 2] | nearly fully abrogated | nearly fully abrogated | nearly fully abrogated | – | – | partial recovery in cell viability | inhibitory capacity toward Cathepsin D activity (Cathepsin D): no inhibitory capacity; inhibitory capacity toward Calpain activity (Calpain): no inhibitory capacity; effect on viability of SiHa [5]: dose-dependent drop; effect on viability of ME180 [6]: dose-dependent drop; effect on viability of primary human Keratinocytes [7]: minimal effects; stabilization of the Ub-FL degron compared to single agents alone [8]: significantly enhance the stabilization; Combination Index (CI) ([9]; Bortezomib 3.95 nmol/L / compound 2 2.5 mM/L): 0.6; Combination Index (CI) ([9]; Bortezomib 6.125 nmol/L / compound 2 1.64 mM/L): 0.6; Combination Index (CI) ([9]; Bortezomib 7.5 nmol/L / compound 2 1.06 mM/L): 0.59; interaction of the combination with Bortezomib by isobologram analysis ([9]; checker board dilution series, XTT): highly synergistic; morphological changes compared to single treatment alone [10]: greater apoptotis-associated morphological changes |
| CC(C)C[C@H](NC(=O)[C@H](Cc1ccccc1)NC(=O)c1cnccn1)B(O)O [Bortezomib, reference compound] | – | – | – | – | increase | partial recovery in cell viability | – |
| O=C1/C(=C/c2ccc(Cl)c(Cl)c2)CN(C(=O)N[C@@H](Cc2ccc(O)cc2)C(=O)O)C/C1=C\c1ccc(Cl)c(Cl)c1 [Compound 3] | partial inhibition | partial inhibition | partial inhibition | > 10 µM | – | – | – |
